Measurements collected from several papers.
Each line is one published result; the experiments were not run side by side.
JAK2 JH1: Tyrosine-protein kinase JAK2, JH1 (JAK2, Homo sapiens, UniProt O60674)
JAK2: Tyrosine-protein kinase JAK2 (JAK2, Homo sapiens, UniProt O60674)

Structure (SMILES)	target	assay	setting	quantity	result
C1=C/COCc2cc(ccc2OCCN2CCCC2)Nc2nccc(n2)-c2cccc(c2)COC/1	JAK2 JH1	cell-free assay	0.1 µM	remaining signal	6.8%
N#Cc1ccc(NC(=O)Nc2ccccc2)cc1	JAK2 JH1	cell-free assay, competition with immobilised ligand	25 µM	remaining binding	86%
CC(C)S(=O)(=O)c1ccc2nccc(Nc3ccc4sc(C5CCCC5)nc4c3)c2c1	JAK2	enzyme activity, inhibitor	1 µM	activity vs control	98%
CO[C@@H]1[C@H](N(C)C(=O)c2ccccc2)C[C@H]2O[C@]1(C)n1c3ccccc3c3c4c(c5c6ccccc6n2c5c31)C(=O)NC4	JAK2 JH1	enzyme activity, inhibitor	1 µM	inhibition	100%
C#Cc1cc(-c2cc(Nc3nc(N[C@@H](C)c4ccc(F)cn4)ncc3Cl)n[nH]2)ccc1C=O	JAK2	enzyme activity, inhibitor	0.2 µM	inhibition	99.7%
C=CC(=O)N1CCC([C@@H]2CCNc3c(C(N)=O)c(-c4ccc(Oc5ccccc5)cc4)nn32)CC1	JAK2 JH1	enzyme activity, inhibitor	1 µM	inhibition	12%
CN1CCN(C(=O)c2ccc(NC(=O)Nc3ccc(N(C)c4ccnc(Nc5ccc(CS(C)(=O)=O)cc5)n4)cc3)cc2)CC1	JAK2 JH1	cell-free assay, competition with immobilised ligand	1 µM	remaining binding	4.7%
COc1ccc2oc(-c3ccc4nc(N)oc4c3)c/c(=N\c3ccccc3NC(=O)CCN)c2c1	JAK2	binding	1 µM	remaining binding	96%
CCCCC(=O)Nc1ccc(-c2ccc3ncn(CCC)c(=O)c3c2)cn1	JAK2 JH1	binding, competition with immobilised ligand	0.5 µM	remaining binding	100%
C[C@H]1CC[C@H](n2c3cnccc3c3cnc(Nc4ccc5c(n4)CCN(C(=O)CO)C5)nc32)CC1	JAK2 JH1	cell-free assay, competition with immobilised ligand	1 µM	remaining binding	50%
